An excerpt weighted towards active compounds, which were near 29% of everything screened.
tolC growth inh = E. coli tolC mutant growth inhibition | E. coli BW25113 tolC mutant growth, OD615 | AID 573 | 2.2% of 65,000 active | growth inhibition, % at 10 µM (by protocol);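 active = growth inhibition at or above a cutoff equal to the mean over every tested compound plus 3 SD, cut at about 60% in these data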;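 also: growth measured after 20 h incubation at 37 °C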
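signal = optical density read at 615 nm | test system = E. coli ΔtolC::kan strain BW25113 | timing = 20 h compound exposure of bacteria at 37 °C | buffer or medium = LB medium plus 50 µg/mL kanamycin | compound dosing = 10 µM final, single dose | evaluation = % inhibition of E. coli growth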
CYP2C9 inhib = blocks human cytochrome P450 2C9; P11712; CYP2C9 Supersomes, luciferin-H conversion, luminescence; inhibition, % at 5 µM; 20% of 96,000 active; AID 777;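 active = blocking of liver enzyme CYP2C9 beyond about 50% at 5 µM, limit read from the data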
Target sequence (P11712 whole entry, looked up): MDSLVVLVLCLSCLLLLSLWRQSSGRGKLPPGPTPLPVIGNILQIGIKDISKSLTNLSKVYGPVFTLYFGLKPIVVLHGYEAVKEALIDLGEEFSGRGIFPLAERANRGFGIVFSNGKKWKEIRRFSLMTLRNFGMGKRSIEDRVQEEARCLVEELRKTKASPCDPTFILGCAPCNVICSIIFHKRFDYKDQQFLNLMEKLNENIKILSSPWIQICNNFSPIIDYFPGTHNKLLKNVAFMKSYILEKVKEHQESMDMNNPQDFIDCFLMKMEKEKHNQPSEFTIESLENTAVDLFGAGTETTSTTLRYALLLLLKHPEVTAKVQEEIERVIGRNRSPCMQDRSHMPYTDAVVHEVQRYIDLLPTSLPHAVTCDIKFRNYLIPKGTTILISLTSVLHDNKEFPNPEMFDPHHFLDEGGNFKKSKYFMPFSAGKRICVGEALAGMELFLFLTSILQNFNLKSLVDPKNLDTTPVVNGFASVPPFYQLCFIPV
CYP2C19 inhib = blocks human cytochrome P450 2C19; inhibition, % at 5 µM; AID 778; 21% of 96,000 active; CYP2C19 Supersomes, luciferin-H EGE luminescence, 30 min;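 active = CYP2C19 inhibition above a set limit at 5 µM in the primary screen, cut at about 50% in these data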
CYP2C9 act = activators of human CYP2C9; 1.4% of 96,000 active; activation factor at 5 µM; recombinant CYP2C9, luciferin-H conversion, luminescence; active compounds read high; factor 1 = untreated enzyme, 0 = blocked; AID 1024; P11712;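 active = activation factor of 2 or more for CYP2C9 at a 5 µM dose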
Ecoli WT expand = E. coli BW25113 growth inhibition, expanded screen | OD600 absorbance | growth inhibition, % at 100 µM | 0.15% of 98,000 active | AID 710;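 active = growth inhibition above about 50% at one test dose, limit read from the data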;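 also: growth measured after 20 h incubation at 37 °C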
CYP2C19 activ = increases human CYP2C19 enzyme activity; recombinant CYP2C19, luciferin-H EGE luminescence; active compounds read high; 0 = fully inhibited enzyme, 1 = untreated enzyme; activation factor at 5 µM; 96,000 tested, under 10 active;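 active = activation factor of at least 2 at 5 µM in the primary screen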
Numbers stand for hits; n = inactive; x = no result shown.

SMILES	tolC growth inh	CYP2C9 inhib	CYP2C19 inhib	CYP2C9 act	Ecoli WT expand	CYP2C19 activ
C=CCS/C(=N\n1cnc2ccccc2c1=O)N1CCCCC1	n	51	n	n	n	n
CCOC(=O)c1c(C)oc2c1c(C(c1cccnc1)N1CCOCC1)c(O)c1ccccc12 (stereo unspecified)	x	64	n	n	n	n
Cc1cc(Cl)c(S(=O)(=O)Nc2ccc3c(c2)OCO3)cc1OCC(N)=O	n	62	90	n	n	n
Brc1ccc(CN2CCN(c3ccccn3)CC2)s1	x	90	99	n	n	n
COc1ccc(-c2nnc(SCc3cc(C)ccc3C)n2N)cc1	x	n	62	n	n	n
CN(C)CCCNc1oc(-c2cccc(Cl)c2)nc1C#N	n	n	n	n	n	n
Cc1nn2c3ccccc3nc2n(Cc2ccccc2)c1=O	n	x	x	x	x	x
c1nc(NCC2(N3CCOCC3)CCCCC2)c2ccsc2n1	n	x	x	x	n	x
CCOC(=O)N1CCN(CC(=O)Nc2ccc(C)c(Br)c2)CC1	n	n	51.1	n	n	n
C(#Cc1ccccc1)CN1CCN(c2ccccn2)CC1	n	76	98	n	n	n
COc1ccc(C(=O)CSc2nnc(-c3cccs3)n2-c2ccccc2)cc1	x	n	n	n	n	n
O=C(CN1CCOc2ccccc21)NCc1ccc(F)cc1	n	x	x	x	x	x
COc1ccccc1N1CCN(C(=O)c2cc3n(n2)C(C(F)(F)F)CC(c2ccco2)N3)CC1 (stereo unspecified)	n	59	n	n	n	n
Nc1c(Br)cc(Br)c(N2CCCC2=O)c1Br	n	n	54.4	4.3	n	n
Cc1cccc(CSc2nnc(-c3ccccn3)n2N)c1	n	n	60	n	n	n
COc1ccc(S(=O)(=O)NCCSCc2ccccc2C)cc1Br	x	n	81	2	n	n
CC(C)c1cc(C(=O)Nc2cccc(Cl)c2)no1	n	n	n	n	n	n
COc1ccc(C2C(C(C)=O)=C(O)C(=O)N2CCc2ccccc2)c(OC)c1 (stereo unspecified)	n	n	n	n	n	n
COc1ccc(OC)c(CC(NC(C)=O)C(=O)NC2CCN(c3nc(C)cc(C)c3C#N)CC2)c1 (stereo unspecified)	n	n	n	n	x	n
COCc1c(C)cc(C)c(/C=N/O)c1C	n	n	n	n	x	n
Cn1cc(CC(=O)N2CCN(c3ccc(Cl)cc3)CC2)c2ccccc21	n	n	70.6	2.1	n	n
COc1ccc(C2C(C(C)=O)=C(O)C(=O)N2c2ccc(Br)cn2)cc1 (stereo unspecified)	x	n	n	n	n	n
COc1cc(CC(=O)NCCc2ccc(OCc3ccccc3)cc2)c([N+](=O)[O-])cc1OC	x	n	61	n	n	n
Cn1c(N/N=C/c2ccccc2)nc2sc3c(c2c1=O)CCC3	x	n	n	n	n	n
c1ccc(-n2nnnc2SCCCSc2nc3ccccc3s2)cc1	n	n	n	n	n	n
SMILES	tolC growth inh	CYP2C9 inhib	CYP2C19 inhib	CYP2C9 act	Ecoli WT expand	CYP2C19 activ
COc1ccc(-c2n[nH]c(=S)n2Cc2ccco2)cc1	x	n	n	n	n	n
O=C(CN1CCN(S(=O)(=O)c2ccccc2)CC1)NC(=O)NCc1ccccc1	x	62	n	n	n	n
Cc1ccc(S(=O)(=O)N2CCN(C)CC2)c(C)c1	x	n	n	n	n	n
CCCn1c(SCC(=O)Nc2sc(C)c(C)c2C(=O)OCC)nc2c1c(=O)n(C)c(=O)n2C	n	65.6	n	n	n	n
CCCCSc1nnc2c(n1)[nH]c1ccccc12	x	n	n	n	n	n
CC12CCCCC1(O)[N+](=O)C1=C(CCCC1)N2[O-] (stereo unspecified)	n	n	n	n	n	n
CCCCOc1ccc(C2(C)CC(=O)NC2=O)cc1 (stereo unspecified)	n	n	51	n	n	n
Cc1ccc(NC(=O)c2ccc3c(c2)OCCO3)cc1	x	n	n	n	n	n
Cc1ccc(NC(=O)CN2C(=O)COc3ccc(C)cc32)nc1	n	n	n	n	n	n
COc1cc(CN2C(=O)C(NC(=O)c3ccco3)(C(F)(F)F)C3=C2CC(C)(C)CC3=O)cc(OC)c1 (stereo unspecified)	x	60	n	n	n	n
CC(C)CCN1C(=O)c2ccc(-c3nc4ccccc4c(=O)o3)cc2C1=O	x	n	n	n	n	n
CC(C)(C)n1nnnc1C(c1cccs1)N1CCN(Cc2ccc3c(c2)OCO3)CC1 (stereo unspecified)	x	n	53	n	n	n
Cc1c(CCO)c(=O)n(-c2ccccc2)n1S(=O)(=O)c1c(Cl)cc(Cl)cc1Cl	x	n	57	n	n	n
O=C(CSc1nc(-c2cccs2)cc(C(F)(F)F)n1)NCc1ccco1	n	79	62	n	n	n
Cc1cc(NC(=O)CSc2nnc(-c3cccnc3)n2N)no1	x	n	n	n	n	n
CC1(Cc2ccc3c(c2)OCO3)NC(=O)NC1=O (stereo unspecified)	n	n	n	n	n	n
CC1CCCC(C)N1C(=O)c1ccccc1Nc1ccc(SC(F)F)cc1 (stereo unspecified)	x	n	n	n	n	n
COc1ccc(S(=O)(=O)N2CN(Cc3ccco3)c3nc4ccccc4nc32)cc1	n	53.9	69.8	n	n	n
Cc1ccc(-c2ccc(=O)n(CCC(=O)NCc3ccccn3)n2)cc1	n	n	n	n	n	n
COc1ccc2[nH]c(=O)c(CN(CCCN3CCOCC3)C(=O)NCc3ccccc3)cc2c1	n	n	n	n	n	n
COc1ccc(OCCCC(=O)N2CCCc3ccccc32)cc1	n	83	98	n	n	n
COC(=O)c1cc(OC)c(OC)cc1NC(=O)c1c(-c2ccccc2)noc1C	n	75	56	n	n	n
CCN1CCN(c2cc3c(cc2F)c(=O)c(C(=O)O)cn3C2CC2)CC1	n	x	x	x	x	x
CC(=Nc1ccccc1)C1=C(O)COC1=O	x	n	n	n	n	n
Cc1ccc(O)c(C(=O)CC(=O)c2cccc(F)c2)c1	100.0	n	n	n	n	n
SMILES	tolC growth inh	CYP2C9 inhib	CYP2C19 inhib	CYP2C9 act	Ecoli WT expand	CYP2C19 activ
CCOc1ccc(C(C)(C)C)cc1S(=O)(=O)N1CC(C)OC(C)C1 (stereo unspecified)	n	63.0	79.2	n	n	n
COC(=O)C1(CCSC)NC(c2ccccc2OC)C2C(=O)N(C)C(=O)C21 (stereo unspecified)	n	n	n	n	n	n
CCOC(=O)CSc1nnc2n(Cc3ccccc3)c(=O)c3c4c(sc3n12)CCC4	n	n	n	n	n	n
CCc1cccc2c(=O)c(C(=O)NCCN3CCOCC3)c[nH]c12	n	n	n	n	n	n
COc1ccc(CN2CC(C(=O)NCc3cccc(OC)c3)CC2=O)cc1 (stereo unspecified)	n	n	n	n	n	n
Cc1cc(C)cc(Nc2ncc3c(n2)CCCC3=O)c1	n	n	n	n	n	n
